Screening data from PubChem BioAssay.
TCR-CD3 inh: inhibitors of human TCR-CD3 interaction, primary screen, biochemical, fluorescence, TAMRA-labeled TCR probe; T-cell receptor (TCR); inhibition, % at 9.4 µM; actives 0.37% (n = 360,000); AID 651800, 2012; in the data active = inhibition above about 19%;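 note: recombinant mutant TCR 2C K166C tagged with TAMRA read by polarization; 0% = receptor in buffer alone and 100% = receptor with positive control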
SIAE primary: human SIAE inhibitors, primary screen, biochemical, fluorescence polarization, FP-Rh probe, 1536-well HTS; AID 1053197, 2014; Sialate O-acetylesterase (Homo sapiens), Q9HAT2; inhibition, % at 9.66 µM; actives 0.69% (n = 370,000); SIAE FP-Rh probe binding;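 active = inhibition above a cutoff: mean of compounds within the control limits plus 3 SD of those, cut at about 17% in these data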;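 note: 0% = plate median of compound wells and 100% = probe without SIAE protein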
Target sequence (Q9HAT2 whole entry, looked up): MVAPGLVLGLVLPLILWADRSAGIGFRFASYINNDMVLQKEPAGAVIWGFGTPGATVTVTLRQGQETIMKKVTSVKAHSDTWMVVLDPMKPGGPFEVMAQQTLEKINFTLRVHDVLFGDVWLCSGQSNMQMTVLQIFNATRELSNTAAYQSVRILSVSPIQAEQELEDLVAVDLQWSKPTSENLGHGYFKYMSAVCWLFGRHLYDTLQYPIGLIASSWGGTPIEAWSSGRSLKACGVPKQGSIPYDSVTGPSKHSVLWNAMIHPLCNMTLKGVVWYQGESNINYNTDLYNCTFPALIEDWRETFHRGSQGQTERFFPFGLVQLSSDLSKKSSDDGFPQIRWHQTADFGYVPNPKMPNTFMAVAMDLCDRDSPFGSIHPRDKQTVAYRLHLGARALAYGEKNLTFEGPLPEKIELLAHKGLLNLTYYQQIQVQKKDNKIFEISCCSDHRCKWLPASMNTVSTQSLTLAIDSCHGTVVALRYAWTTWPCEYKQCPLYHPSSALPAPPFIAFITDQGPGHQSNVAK
HTRA1 inhibitor: HTRA1 serine protease inhibitors, primary screen, biochemical, fluorescence polarization, HTS; recombinant HTRA1, FP-rhodamine activity-based probe; AID 504803, 2011; inhibition, % at 5.96 µM; Q92743; actives 0.5% (n = 340,000); in the data active = inhibition above about 36%;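 note: 0% = enzyme with DMSO and 100% = wells lacking enzyme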
ABHD4 inh: ABHD4 inhibitors, primary screen, biochemical, fluorescence polarization, mouse; actives 0.54% (n = 370,000); (Lyso)-N-acylphosphatidylethanolamine lipase (Mus musculus), Q8VD66; inhibition, % at 8.92 µM; purified mABHD4, FP-Rh probe fluorescence polarization; AID 720543, 2013;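 active = inhibition exceeding the mean over every tested compound plus 3 SD, cut at about 30% in these data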;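 note: 0% = plate median of compound wells and 100% = S159A mutant with DMSO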
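Material: mouse ABHD4 enzyme, wild type; Benchmarks: S159A mutant high control, sample median low control; Buffer or medium: HEPES pH 7.0, NaCl, Pluronic buffer; Signal: fluorescence polarization; Read-out: percent inhibition of probe binding, normalized to plate controls; Timing: pre-incubation 45 min, probe exposure 60 min, at 25 °C; Dosing: 8.92 µM, single dose.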
pPAFAH inh: pPAFAH enzyme inhibitors, primary screen, biochemical, fluorescence polarization, human; Platelet-activating factor acetylhydrolase (Homo sapiens), Q13093; inhibition, % at 3.39 µM; recombinant pPAFAH, FP-rhodamine probe fluorescence polarization; actives 1.5% (n = 330,000); AID 463082, 2010;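 active = inhibition above the mean inhibition across the screen plus 3 SD, cut at about 25% in these data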;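 note: inhibitors block binding of the rhodamine activity-based probe so polarization drops; 0% = enzyme with DMSO and 100% = wells lacking pPAFAH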
pPAFAH confirm: pPAFAH (PLA2G7) enzyme inhibitors, confirmation, biochemical, fluorescence polarization, human | inhibition, % at 3.39 µM | actives 72% (n = 2,300) | shares compounds with pPAFAH inh | recombinant pPAFAH, FP-Rh probe fluorescence polarization;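 active = mean inhibition of the triplicate above the hit cutoff set for the earlier primary screen, cut at about 25% in these data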;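 note: 0% = enzyme with DMSO and 100% = wells lacking pPAFAH enzyme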
The depositor's hits bear a star; . = no result given; ! = not confirmed by another sample. Shown are actives, neighbours in structure and some others; about 2.3% of the full set was active somewhere.

SMILES | TCR-CD3 inh | SIAE primary | HTRA1 inhibitor | ABHD4 inh | pPAFAH inh | pPAFAH confirm
CCCCc1ccc(NC(=O)CSCc2cc(=O)[nH][nH]2)cc1 | -1.0 | 9.6 | 12.7 | 9.8 | 36.3* | 16.0
CC(=O)Nc1ccc(C(=O)OCC(=O)N2CCCC2=O)cc1 | 4.4 | -1.7 | -1.4 | 3.7 | -4.5 | .
C[C@H](CO)N1C[C@H](C)[C@@H](CN(C)C(=O)c2ccc(N3CCN(C)CC3)cc2)OCc2cn(nn2)CCCC1=O | -4.5 | 8.3 | . | 9.0 | . | .
O=C(Nc1ccc(S(=O)(=O)Nc2nccs2)cc1)c1ccc(=O)[nH]c1 | 17.6 | -23.6 | 7.8 | 13.2 | 38.7* | 5.5
CCOC(=O)N1CCN(C(=O)CCN2C(=O)COc3ccc(C)cc32)CC1 | 2.2 | -7.2 | -2.5 | -7.3 | 77.5* | -4.9
CCc1ccc(NS(=O)(=O)c2ccc3c(c2)oc(=O)n3C)cc1 | 0.0 | 14.7 | 1.0 | -3.4 | 58.3* | 47.0*
O=C(COC(=O)CNC(=O)c1ccccc1)Nc1ccc(F)c([N+](=O)[O-])c1 | 4.7 | -7.3 | -2.0 | 2.5 | 37.5* | 5.3
O=C(CNC(c1ccccc1)c1ccccc1)Nc1ccccc1F | 1.4 | 2.0 | -34.4 | -3.4 | 47.1* | -4.0
O=C(CCc1nc(-c2ccccc2F)no1)NCCc1c[nH]c2ccccc12 | . | 2.6 | . | 0.4 | . | .
CC(=O)N1CCN(C(=O)c2ccc(Cl)c(S(=O)(=O)N3CCc4ccccc43)c2)CC1 | 0.8 | 2.0 | -0.3 | -0.2 | 4.8 | .
Cc1cc(C)c(NC(=S)N(CCN2CCCCC2)Cc2ccco2)c(C)c1 | -0.9 | 9.5 | -1.5 | -0.8 | 1.4 | .
Cc1ccc(C2C(C#N)=C(N)Oc3c2sc2ccccc32)o1 (stereo not drawn) | . | . | . | . | 37.8* | 30.2*
Cc1cc(/C=C2\SC(=S)N(Cc3ccco3)C2=O)c(C)n1-c1cccnc1 | 2.5 | -5.3 | -5.1 | -11.7 | . | .
CCC(CC)C(=O)NCc1ccc2c(c1)cc(C)n2C | 1.2 | 5.8 | 13.7 | 9.5 | -1.9 | .
CCOC(=O)Cc1cc(=O)n2[nH]c(-c3ccccc3)c(-c3ccccc3)c2n1 | -7.3 | -32.8 | -12.6 | -5.8 | 42.9* | 19.1
O=C(O)c1cc(-c2ccco2)nc2ccc(Br)cc12 | -0.5 | 5.2 | 0.2 | 14.2 | 63.2*! | 6.9
CCOC(=O)CN1CC23C=CC(O2)C(C(=O)Nc2ccc(OC)cc2OC)C3C1=O (stereo not drawn) | 5.2 | -4.8 | 7.9 | 2.0 | 3.1 | .
FC(F)(F)c1ccc(-c2cccc3c2C2CC3CCN2Cc2ccc3c(c2)OCO3)cc1 (stereo not drawn) | 2.4 | -1.2 | . | 0.2 | . | .
CN(c1ccc(OCC(=O)NC2CCC(O)CC2)cc1)S(=O)(=O)c1ccc(Cl)cc1 (stereo not drawn) | 3.4 | 1.7 | 9.3 | -1.7 | 36.9* | -1.8
COc1cc([N+](=O)[O-])ccc1-c1ccc(/C=N/NC(N)=O)o1 | 2.3 | -1.1 | 2.8 | 5.1 | 67.1* | -5.2
NC(=S)NN=Cc1ccc(-c2ccc(S(=O)(=O)Nc3ncccn3)cc2)o1 | 9.4 | -7.0 | 6.6 | 19.1 | 40.3* | 18.8
COc1cc(C(=O)N2CCC(N3CCCCCC3)CC2)cc(OC)c1OC | 3.6 | -0.1 | 12.6 | 6.3 | -1.1 | .
CCN(C(=O)[C@@H]1CC(=O)O[C@@H]1c1ccccc1)c1ccccc1 | . | 3.6 | . | -2.6 | . | .
COc1ccc(NC(=O)c2c(F)cccc2F)cc1S(=O)(=O)Nc1ccc(Br)cc1 | 5.5 | -25.6 | -50.2 | -39.4 | 35.7* | 28.4*
Cc1ccccc1CN1CCCCC(NC(=O)C2CCCCC2)C1=O (stereo not drawn) | . | 12.1 | . | 4.1 | . | .
SMILES | TCR-CD3 inh | SIAE primary | HTRA1 inhibitor | ABHD4 inh | pPAFAH inh | pPAFAH confirm
O=C1N/C(=N\S(=O)(=O)c2ccccc2)S/C1=C\c1cc([N+](=O)[O-])ccc1O | -6.2 | -39.4 | -0.3 | 24.8 | 40.8* | 48.8*
CCOC(=O)Cn1c(=O)oc2cc(S(=O)(=O)Nc3ccc(N(CC)CC)cc3C)ccc21 | -0.2 | 5.4 | -0.3 | 8.4 | 54.6* | 52.8*
O=S1(=O)N[C@@H](Cc2ccccc2)COc2cccc(N3CCC[C@H]3CO)c21 | 0.7 | 1.4 | . | -1.1 | . | .
CC(C)=CCc1c(O)c(CC=C(C)C)c2c(c1O)-c1cc(O)c(O)cc1CC2 | . | . | . | . | 76.4* | 56.2*
CN1C[C@]2(C=C3CCCCC3n3c(=O)n(-c4ccccc4)c(=O)n32)N(C(=O)OCc2ccccc2)C1=NC(=O)c1ccccc1 (stereo partly drawn) | . | 2.4 | . | 3.5 | . | .
Cc1ccc(NS(=O)(=O)c2cccc(C(=O)N/N=C/c3c(C)nn(-c4ccccc4)c3N3CCCC3)c2)c(C)c1 | 5.0 | 14.7 | -16.6 | 10.1 | 57.7* | 34.5*
NC(=O)/C(=C\c1ccco1)NC(=O)c1ccco1 | -2.8 | 13.9 | 5.1 | 8.4 | . | .
CCN(CC)c1ccc(NS(=O)(=O)c2ccc(-c3ccc(=O)[nH]n3)o2)c(C)c1 | 1.4 | 9.2 | 14.3 | 20.4 | 68.2* | 49.7*
COC1=C[C@H](C(=O)N[C@H]2CCCC[C@@H]2NC(C)=O)[C@H](C)[C@@H](c2ccccc2)CC1=O | . | 0.9 | . | -5.7 | . | .
O=C(NCCN1CCC(Cc2ccccc2)CC1)C1CCCN(S(=O)(=O)c2ccc(Br)s2)C1 (stereo not drawn) | . | -4.7 | . | 10.8 | . | .
CN(C)C(CNC(=O)c1cc(-c2ccco2)nc2ccccc12)c1ccccc1 (stereo not drawn) | 12.0 | 9.9 | 19.5 | 12.8 | 61.1* | 23.3
COCCN=C1Sc2nc3ccc(C)cc3cc2CN1Cc1ccco1 | 3.0 | -2.2 | -13.4 | -7.9 | 64.1* | 51.4*
CN[C@H]1C[C@H]2c3cc(-c4ccccc4C)ccc3CCN2C[C@H]1[C@H](C)O | . | -1.1 | . | -4.1 | . | .
COC(=O)[C@H](C(C)C)N1CCc2nnn(CC3CCCCC3)c2-c2cc(F)ccc2S1(=O)=O | . | -2.7 | . | -3.4 | . | .
Cc1ccc(NC(=O)C(C)OC(=O)CCC2CCCCC2)cc1 (stereo not drawn) | 4.7 | -2.0 | -27.1 | -0.4 | 42.9* | 8.3
CCOC(=O)c1c(CN2CCOCC2)n(-c2ccccc2)c2cc(Br)c(O)c(CN(C)C)c12 | 8.1 | 5.7 | -10.7 | 2.7 | 5.7 | .
Cc1nnc(NC(=O)c2sc3nc(-c4cccs4)cc(C(F)(F)F)c3c2N)s1 | 4.2 | -18.5 | -1.7 | 8.8 | 69.7* | 73.1*
Cc1ccc(NC(=O)COC(=O)Cc2csc(-c3ccc(Cl)cc3)n2)cc1C | 4.5 | -2.5 | -5.8 | 2.8 | 10.9 | .
Cc1cc(N2CCN(Cc3ccc4c(c3)OCO4)CC2)n2nc(C)nc2n1 | . | 0.8 | . | -0.3 | . | .
Cc1ccc(C(=O)N2CCCC(CCC(=O)N3CCN(c4ccccn4)CC3)C2)cc1C (stereo not drawn) | 0.1 | 4.2 | 3.7 | 3.7 | 34.9* | 22.2
